What was measured:
[1] = Cytotoxicity against folate receptor over-expressing mouse ID8 cells after 72 hrs by MTT assay; assay type: functional, cell-based; conditions: ID8, 72 h
Method in brief: (§1)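 Adherent monolayers in RPMI-1640 with 5% heat-inactivated FBS, 5% NuSerum and PenStrep, 37 °C, 5% CO2. Seeded 0.5–1.5 × 10^4 cells/well and left to attach overnight, then medium replaced. Compound diluted from DMSO stock to 0.5–5,000 nM final, DMSO ≤1%, 72 h. MTT 0.5 mg/mL for 3 h at 37 °C, formazan dissolved in acidic isopropanol/Triton, A570. IC50 from four-parameter logistic fit.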

MX1 [2] = test: Cytotoxicity against folate receptor over-expressing human MX1 cells after 72 hrs by MTT assay; assay type: functional, cell-based; conditions: MX1, 72 h; method in brief: as §1
L1210 [3] = test: Cytotoxicity against folate receptor over-expressing mouse L1210 cells after 72 hrs by MTT assay; assay type: functional, cell-based; conditions: L1210, 72 h
Method in brief: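 L1210FR cells grown in suspension in supplemented RPMI-1640. Resuspended directly in test solutions, 0.5–5,000 nM final, at 0.5–0.8 × 10^4 cells/well, DMSO ≤1%. Incubated 72 h. MTT 0.5 mg/mL for 3 h at 37 °C, formazan dissolved in 0.1 N HCl/isopropanol with 10% Triton X-100, absorbance at 570 nm. IC50 from four-parameter logistic fit, with standard errors.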

[4] = Cytotoxicity against folate receptor deficient human WI38 cells after 72 hrs by MTT assay; assay type: functional, cell-based; conditions: WI-38, 72 h; method in brief: as §1
MX1 [5] = test: Cytotoxicity against folate receptor over-expressing human MX1 cells incubated for 24 hrs followed by 6 equiv GSH-OEt addition and further incubated for another 48 by MTT assay; assay type: functional, cell-based; conditions: MX1, 24 h
Method in brief: (§2)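 After 24 h treatment with the conjugate, glutathione ethyl ester (GSH-OEt, 6 equiv.) was added, followed by a further 48 h, 72 h total. Cells-permeable thiol ester. Compound 0.5–5,000 nM in RPMI-1640 medium. MTT read-out at 570 nm. IC50 from four-parameter logistic fit.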

MX1 [6] = test: Cytotoxicity against folate receptor over-expressing human MX1 cells incubated for 24 hrs followed by 6 equiv GSH addition and further incubated for another 48 by MTT assay; assay type: functional, cell-based; conditions: MX1, 24 h
Method in brief: (§3)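 Cells were exposed to the conjugate for 24 h, then reduced glutathione (GSH, 6 equiv.) was added and incubation continued 48 h, 72 h in total. Compound range 0.5–5,000 nM in RPMI-1640 medium, which contains folic acid. Read-out by MTT at 570 nm. IC50 from four-parameter logistic curve.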

L1210 [7] = test: Cytotoxicity against folate receptor over-expressing mouse L1210 cells incubated for 24 hrs followed by 6 equiv GSH-OEt addition and further incubated for another 48 by MTT assay; assay type: functional, cell-based; conditions: L1210, 24 h; method in brief: as §2
L1210 [8] = test: Cytotoxicity against folate receptor over-expressing mouse L1210 cells incubated for 24 hrs followed by 6 equiv GSH addition and further incubated for another 48 by MTT assay; assay type: functional, cell-based; conditions: L1210, 24 h; method in brief: as §3
WI-38 = test: Selectivity index, ratio of IC50 for folate receptor deficient human WI38 cells to IC50 for folate receptor over-expressing mouse ID8 cells
MX1 [9] = test: Selectivity index, ratio of IC50 for folate receptor deficient human WI38 cells to IC50 for folate receptor over-expressing human MX1 cells
L1210 [10] = test: Selectivity index, ratio of IC50 for folate receptor deficient human WI38 cells to IC50 for folate receptor over-expressing mouse L1210 cells

Structure (SMILES)	IC50 [1]	IC50 (MX1 [2])	IC50 (L1210 [3])	IC50 [4]	IC50 (MX1 [5])	IC50 (MX1 [6])	IC50 (L1210 [7])	IC50 (L1210 [8])	Ratio IC50 (WI-38)	Ratio IC50 (MX1 [9])	Ratio IC50 (L1210 [10])
CC(=O)O[C@@]12CO[C@@H]1C[C@H](O)[C@@]1(C)C(=O)[C@H](OC(=O)C3CC3)C3=C(C)[C@@H](OC(=O)[C@H](O)[C@H](C=C(C)C)NC(=O)OC(C)(C)C)C[C@@](O)([C@@H](OC(=O)c4ccccc4)[C@H]21)C3(C)C	2.82 nM	1.89 nM	2.66 nM	4.89 nM							
CC(=O)O[C@@]12CO[C@@H]1C[C@H](O)[C@@]1(C)C(=O)[C@H](OC(=O)C3CC3)C3=C(C)[C@@H](OC(=O)[C@H](OC(=O)Cc4ccccc4SSC(C)CCC(=O)NCCCOCCOCCOCCCNC(=O)c4ccc(CC5CCCCCc6c5nnn6CCOCCOCCOCCNC(=O)CC[C@@H](NC(=O)CC[C@@H](NC(=O)c5ccc(NCc6cnc7nc(N)nc(O)c7n6)cc5)C(=O)O)C(=O)N[C@H](CCCNC(=N)N)C(=O)O)cc4)[C@H](C=C(C)C)NC(=O)OC(C)(C)C)C[C@@](O)([C@@H](OC(=O)c4ccccc4)[C@H]21)C3(C)C (some centres undefined)	2.52 nM	3.43 nM	3.51 nM	> 5000 nM	2.08 nM	3.42 nM	3.35 nM	3.87 nM	>1000	>1000	>1000
CC(=O)O[C@H]1C(=O)[C@@]2(C)[C@H]([C@H](OC(=O)c3ccccc3)[C@]3(O)C[C@H](OC(=O)[C@H](O)[C@@H](NC(=O)c4ccccc4)c4ccccc4)C(C)=C1C3(C)C)[C@]1(OC(C)=O)CO[C@@H]1C[C@@H]2O [PACLITAXEL]	13.8 nM	5.59 nM	27.6 nM	55.7 nM							
